Measurements gathered from unrelated publications.
Each line is one published result; the experiments were not run side by side.
Target: Serine/threonine-protein kinase NIM1 (NIM1K, Homo sapiens, UniProt Q8IY84)

COc1cc(-c2cn(C3CCc4ccccc4N(CC(F)(F)F)C3=O)nn2)ccc1-n1ccc(C)n1 (centres unmarked)  remaining binding (cell-free assay; competition with immobilised ligand; 1 µM): 80%
Nc1ncnc2occ(-c3ccc(NC(=O)Nc4cc(C(F)(F)F)ccc4F)cc3)c12  remaining signal (cell-free assay; inhibitor; 20 µM): 67%
O=C(Nc1cnn(-c2csc(C(=O)NC3COC3)c2)c1)Nc1ccccc1Cl  remaining activity (enzyme activity; inhibitor; 5 µM): 101%
COc1cc(Cl)c(C(=O)N[C@@H](CN[C@H]2CC[C@@H](N)CC2)Cc2ccc(C#N)cc2)cc1-c1ccc(CN[C@H](C)c2ccc(C)cc2)o1  remaining activity (enzyme activity; inhibitor; 1 µM): 98%
Cc1c(C(=O)O)cc(-c2ccc(C3CCNCC3)cc2)c2ccc(-c3ccc(C(F)(F)F)cc3)cc12  remaining binding (binding; competition with immobilised ligand; 1 µM): 92%
Cc1cnc(NC2CCOCC2)nc1-n1cnc(C(=O)NC(CN)c2cc(F)cc(Cl)c2)c1 (centres unmarked)  remaining activity (enzyme activity; inhibitor; radiometric; 1 µM): 40%
Cc1ccc(NC(=O)c2ccc(C)c(C(F)(F)F)c2)cc1C#Cc1nn(C2CCC(O)CC2)c2ncnc(N)c12 (centres unmarked)  remaining signal (cell-free assay; 10 µM): 131%
CC/C(=N\NC(=O)NCc1cccc(O)c1)c1ccc(O)c(C)c1O  inhibition (enzyme activity; inhibitor; 0.1 µM): -2.9%
O=C(Nc1cnn(-c2csc(C(=O)NC3COC3)c2)c1)Nc1c(F)cccc1Cl  remaining activity (enzyme activity; inhibitor; 5 µM): 70.7%
Cc1cc(NC(=O)c2cccc3cc(-c4cccc5[nH]nc(N)c45)ccc23)ccc1F  activity vs control (enzyme activity; inhibitor; 0.1 µM): 115%
CN1CC(Oc2cnc(C#N)cc2-c2ccn3nc(NC(=O)C4CC4)cc3c2)C1  inhibition (enzyme activity; inhibitor; 1 µM): 8%
